Here are results for nine molecules from ChEMBL document CHEMBL3632581, “Dimers of Melampomagnolide B Exhibit Potent Anticancer Activity against Hematological and Solid Tumor Cells” (J Med Chem, 2015).

Molecules are shown by their SMILES. pEC50: −log10 of the molar value. Some results are limits rather than exact numbers.

The nature of test [1]: Antileukemic activity against human M9-ENL1 cells after 24 hrs by annexin V/7-AAD staining-based flow cytometric analysis. It counts as functional, cell-based. Put shortly: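 M9-ENL1 cells in alpha-MEM with 5% human plasma, 20% FBS, SCF, IL-3, IL-7 and FLT3. Drug came from a DMSO stock diluted in PBS (≤0.5% DMSO final), for 24 h over 0.5-10 μM. Cells negative for both annexin V and 7-AAD were taken as non-apoptotic and normalized to vehicle. EC50 read from dose-response curves, triplicate.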
A general note: Flow cytometry measures light scatter and fluorescence of single cells or particles in a stream.

The nature of test [2]: Antileukemic activity against human AML01 cells after 24 hrs by annexin V/7-AAD staining-based flow cytometric analysis. The class given is functional, cell-based. Put shortly: (§1)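 Primary AML specimens from consenting donors, isolated by Ficoll-Paque gradient and sometimes cryopreserved. Cells were held 1 h in serum-free IMDM with 20% BIT 9500, LDL and β-mercaptoethanol before drug (DMSO stock diluted in PBS, ≤0.5% DMSO final). Exposure was 24 h over 0.5-10 μM. Annexin V/7-AAD double-negative cells, normalized to vehicle, gave the EC50. Run in triplicate.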

Test [3] in a line: Antileukemic activity against human AML02 cells after 24 hrs by annexin V/7-AAD staining-based flow cytometric analysis. The class given is functional, cell-based. A digest of the protocol: as §1
The nature of test [4]: Antileukemic activity against human AML05 cells after 24 hrs by annexin V/7-AAD staining-based flow cytometric analysis. It counts as functional, cell-based. Put shortly:
as §1

Test [5] in a line: Potency index, ratio of parthenolide EC50 to compound EC50 for human M9-ENL1 cells. It counts as functional.
A short description of test [6]: Antileukemic activity against human AML03 cells after 24 hrs by annexin V/7-AAD staining-based flow cytometric analysis. It counts as functional, cell-based. Put shortly:
as §1

Test [7] is described as follows: Antileukemic activity against human AML04 cells after 24 hrs by annexin V/7-AAD staining-based flow cytometric analysis. The class given is functional, cell-based. A digest of the protocol:
as §1

Test [8] is described as follows: Cytotoxicity against hematopoietic progenitor cells isolated from human umbilical cord blood by annexin V staining-based flow cytometric analysis. It counts as cell-based. A digest of the protocol:
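Cord-blood mononuclear cells from Ficoll-Paque were plated in serum-free medium, with drug from a DMSO stock (≤0.5% DMSO final). Cells were stained for CD34, CD45 and annexin V. The non-apoptotic fraction (annexin V-negative within the CD34+CD45dim compartment) was normalized to vehicle, and EC50 was fitted where possible. Triplicate.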

In the case of `C=C1C(=O)O[C@H]2[C@H]1CC/C(COC(=O)NCCCNC(=O)OC/C1=C/CC[C@@]3(C)O[C@H]3[C@H]3OC(=O)C(=C)[C@@H]3CC1)=C\CC[C@@]1(C)O[C@@H]21`, the negative logarithm of the EC50 (pEC50) was 6.00 in test [1], 5.59 in test [2], 5.64 in test [3] and 5.43 in test [4]. The “Ratio EC50” value in test [5] is 2.

As to `C=C1C(=O)O[C@H]2[C@H]1CC/C(COC(=O)NCCCCCCNC(=O)OC/C1=C/CC[C@@]3(C)O[C@H]3[C@H]3OC(=O)C(=C)[C@@H]3CC1)=C\CC[C@@]1(C)O[C@@H]21`, the negative-log EC50 (pEC50) in test [1] was 5.82; in test [2] it was 5.80; in test [3], 5.92; in test [6], 5.46; in test [7], 5.43; in test [4], 5.77. The same molecule had a negative logarithm of the EC50 (pEC50) in test [8] of less than 5.00. For the same molecule, the “Ratio EC50” value in test [5] was 2.

As to `C=C1C(=O)O[C@H]2[C@H]1CC/C(COC(=O)NCCCCCCCNC(=O)OC/C1=C/CC[C@@]3(C)O[C@H]3[C@H]3OC(=O)C(=C)[C@@H]3CC1)=C\CC[C@@]1(C)O[C@@H]21`, the pEC50 is 5.96 in test [1]; 5.77 in test [2]; 5.89 in test [3]; 5.24 in test [6]; 5.44 in test [7]; 5.62 in test [4]. In test [8], the pEC50 was less than 5.00. Also, in test [5], the “Ratio EC50” value was found to be 2.

Consider `C=C1C(=O)O[C@H]2[C@H]1CC/C(COC(=O)NCCCCCCCCCNC(=O)OC/C1=C/CC[C@@]3(C)O[C@H]3[C@H]3OC(=O)C(=C)[C@@H]3CC1)=C\CC[C@@]1(C)O[C@@H]21`, for which the pEC50 in test [1] was 5.70; in test [2], 5.72; in test [3], 5.82; in test [6], 5.62; in test [7] it was 5.43; in test [4], 5.49. For the same molecule, the negative-log EC50 (pEC50) in test [8] is less than 5.00. In addition, the “Ratio EC50” value in test [5] was 2.

Take `C=C1C(=O)O[C@H]2[C@H]1CC/C(COC(=O)NCCCCCCCCCCNC(=O)OC/C1=C/CC[C@@]3(C)O[C@H]3[C@H]3OC(=O)C(=C)[C@@H]3CC1)=C\CC[C@@]1(C)O[C@@H]21`: the pEC50 is 5.54 in test [1]; 5.64 in test [2]; 5.70 in test [3]; 5.54 in test [6]; 5.38 in test [7]; 5.48 in test [4]. The negative-log EC50 (pEC50) in test [8] is less than 5.00. In addition, the “Ratio EC50” value in test [5] is 2.

As to `C=C1C(=O)O[C@H]2[C@H]1CC/C(COC(=O)OCCCCOC(=O)OC/C1=C/CC[C@@]3(C)O[C@H]3[C@H]3OC(=O)C(=C)[C@@H]3CC1)=C\CC[C@@]1(C)O[C@@H]21`, the pEC50 in test [1] was 5.92; in test [2], 6.03; in test [6], 6.07; in test [7], 5.57; in test [4] it was 5.57. For the same molecule, the “Ratio EC50” value in test [5] was 2.

For the molecule `C=C1C(=O)O[C@H]2[C@H]1CC/C(COC(=O)OCCCCCOC(=O)OC/C1=C/CC[C@@]3(C)O[C@H]3[C@H]3OC(=O)C(=C)[C@@H]3CC1)=C\CC[C@@]1(C)O[C@@H]21`, the pEC50 is 5.62 in test [1], 5.66 in test [3], 5.85 in test [6] and 5.68 in test [4]. For the same molecule, in test [5], the “Ratio EC50” value came out at 2.

As to `C=C1C(=O)O[C@H]2[C@H]1CC/C(COC(=O)OC/C1=C/CC[C@@]3(C)O[C@H]3[C@H]3OC(=O)C(=C)[C@@H]3CC1)=C\CC[C@@]1(C)O[C@@H]21`, the pEC50 was 6.27 in test [1] and 5.80 in test [2]. Besides, the “Ratio EC50” value in test [5] is listed as 2.

As for `C=C1C(=O)O[C@@H]2C3O[C@]3(C)CC/C=C(\C)CC[C@@H]12` (some centres not stated), the pEC50 was 5.22 in test [1]; 4.80 in test [2]; 5.60 in test [3]; 5.33 in test [6]; 5.10 in test [7]; 5.15 in test [4].

In general, pEC50 refers to the EC50 on a negative log10 scale, so that one unit is a factor of ten. A high value points to a small EC50.
